Results collected from several papers.
Target: Serine/threonine-protein kinase WNK1 (WNK1, Homo sapiens, UniProt Q9H4A3)

SMILES | read-out | action | technique | tested at | quantity | result
Cc1sc(C(=O)NC2COC2)cc1-n1cc(NC(=O)Nc2c(F)cccc2Cl)cn1 | enzyme activity | inhibitor |  | 10 µM | remaining activity | 88.9%
FC(F)(F)Oc1cccc(-c2cnc3ccc(-c4ccncc4)nn23)c1 | enzyme activity | inhibitor | radiometric | 1 µM | activity vs control | 105%
O=C(Nc1cnn(-c2csc(C(=O)NC3COC3)c2)c1)Nc1ccccc1Cl | enzyme activity | inhibitor |  | 5 µM | remaining activity | 99.7%
CO[C@@H](C)c1c(Nc2ccc([C@H](N(C)C(=O)C3CCS(=O)(=O)CC3)C(F)(F)F)cc2)cnc2cc(Cl)nn12 | cell-free assay |  | competition with immobilised ligand | 1 µM | remaining binding | 100%
O=C(CSc1nc2nccnc2c(=O)n1CCc1ccccc1)Nc1nccs1 | enzyme activity | inhibitor |  | 10 µM | inhibition | 1%
CN(c1nccc(-c2cnn3ncccc23)n1)C1CC1 | binding |  |  | 1 µM | remaining binding | 100%
CC(C)(C)c1nc2c(s1)c1nc(N)ncc1c1ccc(NS(=O)(=O)c3c(F)cccc3F)c(F)c12 | enzyme activity | inhibitor | radiometric | 1 µM | remaining activity | 103%
CCCCN(CCCC)C(=O)CN1C[C@@H](c2cc(OC)c3c(c2)OCO3)[C@H](C(=O)O)[C@H]1CC(C)(C)CCC | cell-free assay |  | competition with immobilised ligand | 1 µM | remaining binding | 96.8%
COc1cc(/C=C/C(=O)CC(=O)/C=C/c2ccc(O)c(OC)c2)ccc1O | enzyme activity | inhibitor |  | 1 µM | activity vs control | 98%
COc1cc(Cl)c(C(=O)N[C@@H](CN[C@H]2CC[C@@H](N)CC2)Cc2ccc(C#N)cc2)cc1-c1ccc(CN[C@H](C)c2ccc(C)cc2)o1 | enzyme activity | inhibitor |  | 1 µM | remaining activity | 109%
C[C@@H]1CN(c2cc(-c3n[nH]c4ccc(OC5(C)CC5)cc34)ncn2)C[C@H](C)O1 | cell-free assay |  | competition with immobilised ligand | 0.1 µM | remaining binding | 89%
COc1cc(Nc2cnc(C#N)c(O[C@H](C)CN(C)C)n2)ncc1-c1cnn(C)c1 | enzyme activity | inhibitor | radiometric | 10 µM | remaining activity | 75%
C[C@@H]1CN(c2cc(-c3nn(C)c4ccc(OC5(C)CC5)cc34)ncn2)C[C@H](C)O1 | cell-free assay |  | competition with immobilised ligand | 1 µM | remaining binding | 82%
N[C@@H]1CCN(c2nccc(-c3cnn4ncccc34)n2)C1 | binding |  |  | 1 µM | remaining binding | 100%
Cn1cc(Cl)c2c(Oc3c(F)cc(Nc4cc(Cl)nc(N)n4)cc3F)ccnc21 | cell-free assay |  | competition with immobilised ligand | 0.1 µM | remaining binding | 98%
Cn1cncc1C1=CN(c2ncnc3[nH]cnc23)CCS1 | enzyme activity | inhibitor | radiometric | 50 nM | inhibition | 14.1%
